Experimental data: ChEMBL document CHEMBL4406821, “Novel dual inhibitors targeting CDK4 and VEGFR2 synergistically suppressed cancer progression and angiogenesis” (Eur J Med Chem, 2019)
Active and inactive are the calls of the source. The calls are words filed in the database; no cut-off is given here.

What was measured:
HeLa = assay: Antiproliferative activity against human HeLa cells assessed as reduction in cell viability at 40 to 80 nM incubated for 48 hrs by EdU staining based laser scanning confocal microscopy; assay type: functional
In short: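 Cells, 5×10^4, were seeded in 24-well plates and treated for 48 h. They were then labeled using an EdU Apollo 488 imaging kit with Hoechst 33342 nuclear stain and imaged by laser scanning confocal microscopy. Percent EdU-positive cells = EdU-positive/Hoechst-stained × 100%.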

MDA-MB-231 = assay: Induction of apoptosis in human MDA-MB-231 cells assessed as decrease in Ki67 expression at 20 to 40 nM incubated for 48 hrs by Western blot analysis; assay type: functional, cell-based
In short: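 Cells were treated for 48 h, washed three times with PBS, and lysed in RIPA buffer. Immunoblots used anti-Rb, anti-phospho-Rb, anti-Ki67 and anti-Bcl-2 (each 1:1000), with β-actin as loading control.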

SiHa = assay: Antitumor activity against human SiHa cells xenografted in orally dosed NOD/SCID BALB/c mouse assessed as reduction in Ki67 expression measured after 21 days by hematoxylin and eosin staining based immunohistochemistry; assay type: functional, organism-based
In short: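 Female NOD/SCID Balb/c mice, 6–8 weeks old, received 2×10^6 SiHa cells subcutaneously in the right flank. Once tumors reached 100 mm³, mice were randomized, 5 per group, and gavaged once daily for 21 days. Formalin-fixed, paraffin-embedded tumor sections were stained with Ki67 or CD31 antibody (1:100, 4 °C overnight), then biotin secondary and ABC-peroxidase/DAB, with hematoxylin counterstain.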

[1] = target: Bone morphogenetic protein receptor type-2 (Homo sapiens) (UniProt Q13873); assay: Inhibition of recombinant human BMPR2 (172 to 734 residues) at 1 uM using myelin ba as substrate incubated for 120 mins in presence of [gamma-33P]-ATP by scintillation counting method relative to control
In short: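 Kinase panel profiling at 1 μM performed by Eurofins KinaseProfiler; percent inhibition reported as mean of two independent experiments.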

[2] = target: Transient receptor potential cation channel subfamily M member 7 (Homo sapiens) (UniProt Q96QT4); assay: Inhibition of recombinant human CHAK1 (1180 to end residues) at 1 uM using myelin ba as substrate incubated for 40 mins in presence of [gamma-33P]-ATP by scintillation counting method relative to control
In short: (§1)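 Tested at a single 1 uM in an outsourced commercial kinase-profiling panel, read as percent inhibition. Each value is the mean of two independent experiments.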

[3] = tested on: Mast/stem cell growth factor receptor Kit (Homo sapiens), P10721 [V560G]; assay: Inhibition of recombinant human cKIT V560G mutant (544 to end residues) at 1 uM using GGMEDIYFEFMGG as substrate incubated for 40 mins in presence of [gamma-33P]-ATP by scintillation counting method relative to control; in short: as §1
[4] = tested on: Mast/stem cell growth factor receptor Kit (Homo sapiens), P10721 [V654A]; assay: Inhibition of recombinant human c-KIT V654A mutant (544 to end residues) at 1 uM using GGMEDIYFEFMGG as substrate incubated for 40 mins in presence of [gamma-33P]-ATP by scintillation counting method relative to control; in short: as §1
[5] = target: Receptor tyrosine-protein kinase erbB-2 (Homo sapiens) (UniProt P04626); assay: Inhibition of recombinant human ERBB2 (676 to end residues) at 1 uM using poly (Glu, Tyr) 4:1 as substrate incubated for 40 mins in presence of [gamma-33P]-ATP by scintillation counting method relative to control
[6] = target: Tyrosine-protein kinase Fgr (Homo sapiens) (UniProt P09769); assay: Inhibition of recombinant human FGR (2 to end residues) at 1 uM using poly(Glu, Tyr) 4:1 as substrate incubated for 40 mins in presence of [gamma-33P]-ATP by scintillation counting method relative to control
[7] = target: Serine/threonine-protein kinase/endoribonuclease IRE1 (Homo sapiens) (UniProt O75460); assay: Inhibition of recombinant human IRE1 (465 to end residues) at 1 uM using myelin basic protein as substrate incubated for 40 mins in presence of [gamma-33P]-ATP by scintillation counting method relative to control
[8] = target: Mitogen-activated protein kinase kinase kinase 3 (Homo sapiens) (UniProt Q99759); assay: Inhibition of recombinant human full length MEKK3 at 1 uM using myelin basic protein as substrate incubated for 40 mins in presence of [gamma-33P]-ATP by scintillation counting method relative to control
[9] = tested on: Hepatocyte growth factor receptor (Homo sapiens), P08581 [D1246H]; assay: Inhibition of recombinant human Met D1246H mutant (974 to end residues) at 1 uM using KKKGQEEEYVFIE as substrate incubated for 40 mins in presence of [gamma-33P]-ATP by scintillation counting method relative to control
[10] = target: Serine/threonine-protein kinase MRCK alpha (Homo sapiens) (UniProt Q5VT25); assay: Inhibition of recombinant human MRCKalpha (1 to 473 residues) at 1 uM using KKRNRTLTV as substrate incubated for 40 mins in presence of [gamma-33P]-ATP by scintillation counting method relative to control
[11] = target: SRSF protein kinase 3 (Homo sapiens) (UniProt Q9UPE1); assay: Inhibition of recombinant human full length MSSK1 at 1 uM using ERMRPRKRQGSVRRRV as substrate incubated for 40 mins in presence of [gamma-33P]-ATP by scintillation counting method relative to control
[12] = target: Protein kinase C theta type (Homo sapiens) (UniProt Q04759); assay: Inhibition of recombinant human full length PKCtheta at 1 uM using histone H1 as substrate incubated for 40 mins in presence of [gamma-33P]-ATP by scintillation counting method relative to control
[13] = target: Protein kinase C beta type (Homo sapiens) (UniProt P05771); assay: Inhibition of recombinant human PKCbeta1 (2 to end residues) at 1 uM using histone H1 as substrate incubated for 40 mins in presence of [gamma-33P]-ATP by scintillation counting method relative to control
[14] = target: Tau-tubulin kinase 1 (Homo sapiens) (UniProt Q5TCY1); assay: Inhibition of recombinant human TTBK1 (1 to 479 residues) at 1 uM using casein as substrate incubated for 40 mins in presence of [gamma-33P]-ATP by scintillation counting method relative to control; in short: as §1
[15] = target: Serine/threonine-protein kinase WNK3 (Homo sapiens) (UniProt Q9BYP7); assay: Inhibition of recombinant human WNK3 (1 to 434 residues) at 1 uM using myelin basic protein as substrate incubated for 40 mins in presence of [gamma-33P]-ATP by scintillation counting method relative to control
[16] = Toxicity in BALB/c mouse assessed as effect on blood parameter by measuring hemoglobin content at 40 mg/kg, po administered once two days for 4 times by hematology analyzer; conditions: in vivo
Mus musculus = assay: Antiangiogenic activity in Matrigel plug angiogenic BALB/c mouse assessed as reduction in blood vessel formation at 20 mg/kg, sc measured after 10 days by Matrigel plug assay; assay type: functional, organism-based
In short: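 Balb/c mice, 5 weeks old, were injected subcutaneously with 750 µL of a 2:1 mix of growth factor-reduced Matrigel and compound (10 or 20 mg/kg) or vehicle. Plugs were harvested after 10 days and the subcutaneous vessels photographed.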

Sequence of Mitogen-activated protein kinase kinase kinase 3 (Homo sapiens) (Q99759 whole entry): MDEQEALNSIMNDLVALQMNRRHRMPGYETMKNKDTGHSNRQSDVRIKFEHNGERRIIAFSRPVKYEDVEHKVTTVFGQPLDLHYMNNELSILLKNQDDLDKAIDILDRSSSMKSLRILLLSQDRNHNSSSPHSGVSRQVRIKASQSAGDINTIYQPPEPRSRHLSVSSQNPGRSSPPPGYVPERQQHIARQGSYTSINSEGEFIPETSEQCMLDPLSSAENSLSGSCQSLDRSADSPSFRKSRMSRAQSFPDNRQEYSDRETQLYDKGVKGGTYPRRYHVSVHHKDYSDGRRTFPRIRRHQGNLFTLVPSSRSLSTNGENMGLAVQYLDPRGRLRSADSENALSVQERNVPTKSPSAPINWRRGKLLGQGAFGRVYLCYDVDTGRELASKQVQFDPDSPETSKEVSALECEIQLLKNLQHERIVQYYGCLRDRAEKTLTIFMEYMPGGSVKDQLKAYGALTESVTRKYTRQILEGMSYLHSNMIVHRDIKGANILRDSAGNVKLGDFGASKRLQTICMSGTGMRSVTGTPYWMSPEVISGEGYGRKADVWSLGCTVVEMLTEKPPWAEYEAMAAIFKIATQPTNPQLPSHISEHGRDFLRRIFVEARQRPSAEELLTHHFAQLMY
Sequence of Protein kinase C beta type (Homo sapiens) (P05771 2-671 limits assumed): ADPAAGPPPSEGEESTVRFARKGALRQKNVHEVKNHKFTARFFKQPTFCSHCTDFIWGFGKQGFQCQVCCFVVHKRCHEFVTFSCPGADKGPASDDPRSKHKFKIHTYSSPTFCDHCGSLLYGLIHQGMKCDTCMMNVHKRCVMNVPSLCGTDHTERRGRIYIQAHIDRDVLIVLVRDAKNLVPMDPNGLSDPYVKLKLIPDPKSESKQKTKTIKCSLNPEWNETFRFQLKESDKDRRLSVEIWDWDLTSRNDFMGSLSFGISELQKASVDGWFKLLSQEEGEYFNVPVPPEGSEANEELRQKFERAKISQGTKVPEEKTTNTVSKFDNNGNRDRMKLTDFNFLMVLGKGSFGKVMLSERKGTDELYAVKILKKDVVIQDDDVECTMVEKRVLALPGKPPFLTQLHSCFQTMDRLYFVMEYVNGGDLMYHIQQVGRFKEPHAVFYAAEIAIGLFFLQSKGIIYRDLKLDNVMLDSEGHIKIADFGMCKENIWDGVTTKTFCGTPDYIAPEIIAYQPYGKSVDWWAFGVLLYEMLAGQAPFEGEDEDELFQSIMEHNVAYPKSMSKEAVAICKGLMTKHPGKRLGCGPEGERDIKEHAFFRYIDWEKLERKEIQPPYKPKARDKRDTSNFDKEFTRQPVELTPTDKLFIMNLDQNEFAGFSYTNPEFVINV
Sequence of Tyrosine-protein kinase Fgr (Homo sapiens) (P09769 2-529 limits assumed): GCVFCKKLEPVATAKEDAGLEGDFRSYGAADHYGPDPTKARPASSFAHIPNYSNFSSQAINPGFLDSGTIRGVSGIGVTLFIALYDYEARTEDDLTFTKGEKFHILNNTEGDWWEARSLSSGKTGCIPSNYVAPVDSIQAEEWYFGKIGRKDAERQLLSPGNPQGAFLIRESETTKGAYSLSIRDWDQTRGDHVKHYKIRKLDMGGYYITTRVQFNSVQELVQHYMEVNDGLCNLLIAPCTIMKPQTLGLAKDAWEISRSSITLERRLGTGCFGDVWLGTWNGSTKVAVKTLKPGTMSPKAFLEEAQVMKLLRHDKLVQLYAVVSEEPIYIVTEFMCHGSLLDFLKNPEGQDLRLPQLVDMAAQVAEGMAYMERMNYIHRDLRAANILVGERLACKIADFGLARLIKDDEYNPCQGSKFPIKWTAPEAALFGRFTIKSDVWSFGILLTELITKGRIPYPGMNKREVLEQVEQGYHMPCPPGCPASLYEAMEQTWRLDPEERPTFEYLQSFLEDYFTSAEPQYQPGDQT
Sequence of Serine/threonine-protein kinase/endoribonuclease IRE1 (Homo sapiens) (O75460 19-977 limits assumed): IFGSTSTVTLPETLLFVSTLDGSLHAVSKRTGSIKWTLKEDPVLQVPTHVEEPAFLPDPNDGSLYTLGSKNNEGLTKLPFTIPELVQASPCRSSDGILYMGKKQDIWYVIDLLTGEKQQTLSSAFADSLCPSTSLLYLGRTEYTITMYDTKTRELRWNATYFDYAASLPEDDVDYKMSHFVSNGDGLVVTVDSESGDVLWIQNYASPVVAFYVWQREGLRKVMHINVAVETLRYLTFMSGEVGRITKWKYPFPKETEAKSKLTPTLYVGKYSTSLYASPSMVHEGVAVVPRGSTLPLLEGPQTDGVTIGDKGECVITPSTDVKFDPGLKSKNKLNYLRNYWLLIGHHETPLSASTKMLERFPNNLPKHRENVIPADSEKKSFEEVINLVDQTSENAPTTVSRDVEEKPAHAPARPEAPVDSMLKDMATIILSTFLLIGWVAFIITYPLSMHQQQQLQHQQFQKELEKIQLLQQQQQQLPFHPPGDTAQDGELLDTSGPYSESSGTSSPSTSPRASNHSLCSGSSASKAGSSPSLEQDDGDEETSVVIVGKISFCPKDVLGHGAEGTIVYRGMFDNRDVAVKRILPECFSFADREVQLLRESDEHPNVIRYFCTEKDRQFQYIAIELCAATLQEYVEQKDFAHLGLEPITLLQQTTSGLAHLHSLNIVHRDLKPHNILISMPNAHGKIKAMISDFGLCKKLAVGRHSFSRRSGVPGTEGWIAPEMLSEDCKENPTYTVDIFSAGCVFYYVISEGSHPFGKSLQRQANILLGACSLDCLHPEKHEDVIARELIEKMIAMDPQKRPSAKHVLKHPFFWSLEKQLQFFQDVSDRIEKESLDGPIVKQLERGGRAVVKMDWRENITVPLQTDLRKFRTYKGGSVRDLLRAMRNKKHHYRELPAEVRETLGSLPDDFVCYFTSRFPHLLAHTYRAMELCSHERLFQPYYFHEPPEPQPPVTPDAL
Sequence of Serine/threonine-protein kinase WNK3 (Homo sapiens) (Q9BYP7 whole entry, the tested form may be a part): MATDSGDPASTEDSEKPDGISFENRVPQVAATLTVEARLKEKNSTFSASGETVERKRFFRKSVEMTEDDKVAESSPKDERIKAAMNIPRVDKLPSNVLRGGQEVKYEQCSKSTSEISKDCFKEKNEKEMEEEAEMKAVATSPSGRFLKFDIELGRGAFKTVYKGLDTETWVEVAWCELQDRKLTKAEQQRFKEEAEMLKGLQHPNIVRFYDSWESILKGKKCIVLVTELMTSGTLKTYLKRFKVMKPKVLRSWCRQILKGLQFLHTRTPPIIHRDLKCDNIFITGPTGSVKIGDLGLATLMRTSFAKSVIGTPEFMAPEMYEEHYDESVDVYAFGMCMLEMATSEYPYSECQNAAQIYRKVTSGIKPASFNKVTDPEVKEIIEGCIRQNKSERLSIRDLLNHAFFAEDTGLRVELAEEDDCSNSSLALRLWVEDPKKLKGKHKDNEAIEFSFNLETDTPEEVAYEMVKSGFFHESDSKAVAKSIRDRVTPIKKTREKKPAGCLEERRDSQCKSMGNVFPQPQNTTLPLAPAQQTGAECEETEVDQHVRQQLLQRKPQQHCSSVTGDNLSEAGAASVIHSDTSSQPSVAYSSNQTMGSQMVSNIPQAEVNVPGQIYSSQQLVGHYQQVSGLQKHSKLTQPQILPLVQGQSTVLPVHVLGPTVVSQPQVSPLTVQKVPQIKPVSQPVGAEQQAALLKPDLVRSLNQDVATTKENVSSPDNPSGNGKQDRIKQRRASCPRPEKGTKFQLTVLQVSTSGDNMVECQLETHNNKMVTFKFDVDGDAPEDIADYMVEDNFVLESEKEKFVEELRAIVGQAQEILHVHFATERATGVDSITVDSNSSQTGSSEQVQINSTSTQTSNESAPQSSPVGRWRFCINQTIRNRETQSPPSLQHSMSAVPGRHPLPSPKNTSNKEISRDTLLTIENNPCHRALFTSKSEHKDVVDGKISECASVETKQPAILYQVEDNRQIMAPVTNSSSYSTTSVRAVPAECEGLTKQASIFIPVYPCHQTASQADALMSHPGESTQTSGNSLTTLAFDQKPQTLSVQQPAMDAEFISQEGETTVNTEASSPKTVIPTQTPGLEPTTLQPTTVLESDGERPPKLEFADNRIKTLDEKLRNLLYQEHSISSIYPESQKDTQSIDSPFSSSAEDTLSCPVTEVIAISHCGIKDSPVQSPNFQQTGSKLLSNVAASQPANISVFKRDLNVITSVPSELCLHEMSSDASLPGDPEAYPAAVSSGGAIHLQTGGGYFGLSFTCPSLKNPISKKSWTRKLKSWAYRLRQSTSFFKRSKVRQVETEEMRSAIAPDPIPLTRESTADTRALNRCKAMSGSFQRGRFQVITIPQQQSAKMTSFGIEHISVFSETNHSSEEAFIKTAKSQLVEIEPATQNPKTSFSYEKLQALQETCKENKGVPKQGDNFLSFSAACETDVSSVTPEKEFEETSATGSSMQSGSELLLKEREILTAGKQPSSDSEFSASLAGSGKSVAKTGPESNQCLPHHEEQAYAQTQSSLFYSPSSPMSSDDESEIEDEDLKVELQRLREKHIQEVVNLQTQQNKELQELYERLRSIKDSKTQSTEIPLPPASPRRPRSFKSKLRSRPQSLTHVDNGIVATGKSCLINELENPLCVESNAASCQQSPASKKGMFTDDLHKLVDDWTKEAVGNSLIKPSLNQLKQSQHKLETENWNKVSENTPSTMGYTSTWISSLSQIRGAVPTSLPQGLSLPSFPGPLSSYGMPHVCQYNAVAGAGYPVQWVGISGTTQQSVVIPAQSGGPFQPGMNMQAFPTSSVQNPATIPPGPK

Q: Which results are given for `Cc1ccc(NC(=O)C2(C(=O)Nc3ccc(Nc4ncc(F)c(-c5cc(F)c6nc(C)n(C(C)C)c6c5)n4)cc3)CC2)cc1`?
A: inhibition (HeLa): Active; Activity (MDA-MB-231): Active; inhibition (SiHa): Dose-dependent effect; inhibition [1]: 78%; inhibition [2]: 0%; inhibition [3]: 73%; inhibition [4]: 45%; inhibition [5]: 3%; inhibition [6]: 55%; inhibition [7]: 33%; inhibition [8]: 78%; inhibition [9]: 55%; inhibition [10]: 21%; inhibition [11]: 2%; inhibition [12]: 40%; inhibition [13]: 36%; inhibition [14]: 0%; inhibition [15]: 17%; Activity [16]: Non-Toxic

Q: Which inhibition (Mus musculus) does the source give for `COc1cc2nccc(Oc3ccc(NC(=O)C4(C(=O)Nc5ccc(F)cc5)CC4)cc3)c2cc1OC` [CABOZANTINIB] here?
A: Its inhibition is “Active”.
